High-throughput results deposited in PubChem BioAssay by The Scripps Research Institute Molecular Screening Center.
CHO-K1 Ca antag: nonselective inhibitor or artifact in parental CHO-K1 cells; ATP-induced calcium, Fluo-8 fluorescence; inhibition, % at 3 µM; 360,000 compounds, 0.6% hits; AID 602250;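 active = inhibition above a per-plate cutoff, the plate's mean sample inhibition plus 3 SD, cut at about 24% in these data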;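 also: 0% = DMSO plus EC80 ATP and 100% = DMSO alone without ATP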
CHRM5 agonist: CHRM5 agonism in calcium assay. activation, % at 3 µM. AID 624037. CHO-K1 hM5 cells, Fluo-8 calcium fluorescence; 0% DMSO wells, 100% maximal acetylcholine response. 360,000 compounds, 0.19% hits;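 active = activation above the run's mean over test compounds plus 3 SD, cut at about 23% in these data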;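 also: signal is peak over basal fluorescence ratio across the kinetic read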
Target sequence (P08912 whole entry, looked up): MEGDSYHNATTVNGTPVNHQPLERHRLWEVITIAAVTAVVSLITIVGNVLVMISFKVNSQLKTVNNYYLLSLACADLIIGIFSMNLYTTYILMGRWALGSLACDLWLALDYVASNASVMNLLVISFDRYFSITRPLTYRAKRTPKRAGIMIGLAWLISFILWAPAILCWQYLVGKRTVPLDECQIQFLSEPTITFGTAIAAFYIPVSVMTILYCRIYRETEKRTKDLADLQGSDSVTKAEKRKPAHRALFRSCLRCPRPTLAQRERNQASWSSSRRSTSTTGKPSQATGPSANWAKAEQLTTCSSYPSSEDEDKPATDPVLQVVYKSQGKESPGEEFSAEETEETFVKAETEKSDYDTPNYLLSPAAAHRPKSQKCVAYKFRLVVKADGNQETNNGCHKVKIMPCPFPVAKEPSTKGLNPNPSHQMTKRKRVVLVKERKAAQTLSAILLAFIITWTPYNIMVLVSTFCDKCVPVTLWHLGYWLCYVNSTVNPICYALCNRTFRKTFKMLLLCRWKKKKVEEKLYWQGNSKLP
M1 PAM parental: M1 PAM counterscreen hit in parental CHO-K1 cells; 360,000 compounds, 0.02% hits; activation, % at 3 µM; ATP EC20, Fluo-8 calcium fluorescence; 0% at ATP EC20, 100% at ATP max; AID 602247;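 active = activation above the run cutoff, the mean activation of all test compounds plus 3 SD, cut at about 40% in these data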;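 also: peak over basal fluorescence ratio in a 140 s read after ATP addition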
CHO-K1 Ca ag: M1 agonist counterscreen hit in parental CHO-K1 cells; 360,000 compounds, 0.48% hits; Fluo-8 calcium fluorescence; scaled to maximal ATP response, vehicle zero; AID 602248; activation, % at 3 µM; in the data active = activation above about 15%;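 also: untransfected CHO-K1 host cells lacking M1 receptor as counterscreen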
CHRM5 PAM: potentiates acetylcholine response at human M5 receptor; P08912; CHO-K1 hM5, Fluo-8 calcium, ACh EC20 PAM; 0% = ACh EC20, 100% = ACh EC100; activation, % at 3 µM; 360,000 compounds, 0.3% hits; AID 624038;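 active = activation above the run cutoff, the mean activation of all test compounds plus 3 SD, cut at about 18% in these data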
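System: CHO-K1 hM5 cells. Reagent: acetylcholine, EC20 level. Compound dosing: single dose, 3 µM nominal final test concentration. Timing: Post-acetylcholine fluorescence recording 140 s. Detection: Fluo-8 calcium fluorescence. Read-out: % activation, ACh-normalized. Benchmarks: ACh EC20 and EC100 wells. Repeats: singlicate, one well per test compound.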
M5 antag: antagonists of human muscarinic M5 receptor (CHRM5). CHO-hM5 cells, Fluo-8 calcium fluorescence, ACh EC80. P08912. inhibition, % at 3 µM. 360,000 compounds, 0.59% hits;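 active = inhibition above a per-plate cutoff, the mean of that plate's test compounds plus 3 SD, cut at about 27% in these data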;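 also: 0% = acetylcholine EC80 with DMSO and 100% = DMSO without agonist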
The depositor's hits bear a star. A selection: hits, their analogues and other compounds. The true share with any hit is near 1.7%.

SMILES | CHO-K1 Ca antag | CHRM5 agonist | M1 PAM parental | CHO-K1 Ca ag | CHRM5 PAM | M5 antag
OC(c1cc(-c2ccc(C(F)(F)F)cc2)nc(C(F)(F)F)c1)C1CCCCN1 (stereo unspecified) | 14.1 | 23.0 | 14.7 | 17.6* | 8.5 | 17.4
Cc1cc(Nc2ccccc2)nc(NCc2ccccc2)n1 | 27.1* | 4.7 | 2.1 | 9.9 | -14.4 | 29.7*
COC(=O)c1ccc(S(=O)(=O)NCCc2ccccc2OC)n1C | 3.5 | -0.2 | 4.1 | 17.8* | -1.9 | 2.7
COc1ccccc1N1CCN(C(=O)c2noc(C(C)C)c2[N+](=O)[O-])CC1 | -1.9 | 1.7 | 0.9 | 2.3 | 4.0 | -7.0
CC(C)=CC(=O)O[C@@H]1Cc2c(ccc3ccc(=O)oc23)OC1(C)C | -12.3 | -7.3 | 17.1 | -0.8 | 25.4* | -1.4
CCOC(=O)Cn1c(COc2ccccc2OC)[n+](C)c2ccccc21 | 0.6 | -15.3 | -6.9 | -0.3 | -4.8 | 6.1
CCN(CC)c1ccc(N)cc1 | 8.2 | 1.1 | -11.6 | 4.3 | -8.6 | 12.6
Cn1c(N)c(C(=O)COC(=O)CCc2nc3ccccc3s2)c(=O)n(C)c1=O | -0.1 | -0.2 | -18.8 | 1.1 | 5.5 | 1.3
COc1ccc(/C=C/C(=O)Nc2cccc(C(C)=O)c2)cc1 | 4.1 | 2.0 | 2.0 | 19.4* | -5.2 | 5.4
CCC(=O)N1CCc2cc(Br)c(S(=O)(=O)CCC(=O)NCCOC)cc21 | -0.1 | -1.9 | 18.4 | 0.7 | 2.2 | 8.9
COc1ccc(-c2csc(NC(=S)NC(=O)c3ccc4ccccc4c3)n2)cc1OC | 5.4 | -1.2 | -6.3 | -0.2 | 18.4* | -28.3
CCc1ccc(N(C(=O)c2ccoc2C)C(C(=O)NC2CCCC2)c2ccc(OC)cc2)cc1 (stereo unspecified) | 27.6* | -1.5 | -14.4 | -0.7 | -5.4 | 12.4
COC(=O)[C@H](Cc1ccccc1)NC(=O)NCCc1ccc(F)cc1 | -2.1 | -6.1 | 8.0 | 1.2 | -25.5 | 30.0*
O=C1C(Cl)=C(Nc2ccc3cn[nH]c3c2)C(=O)c2ccccc21 | 19.6 | -9.0 | -5.0 | -2.6 | -16.5 | 28.5*
CCOc1ccc(OCC)c(Nc2cc(C)nc3ncnn23)c1 | -14.2 | -0.3 | 28.2 | 0.1 | 3.8 | -7.9
O=C1c2cccc3c(O)ccc(c23)C(=O)N1Cc1ccccc1 | 60.3* | 173.1* | -9.8 | 149.2* | -33.6 | 56.5*
CC(C)(C)C(=O)Nc1ccc(Sc2ccc([N+](=O)[O-])cc2)cc1 | 20.2 | 1.7 | -7.2 | 11.4 | -18.1 | 42.7*
CCn1cc(S(=O)(=O)CC(=O)Nc2ccc(C)cc2)c2ccccc21 | 26.7* | 0.4 | -7.7 | 0.1 | -7.6 | 7.3
COCCNC(=O)C12CC3CC(C1)CC(c1ccccc1)(C3)C2 | -4.5 | -2.4 | 18.8 | 0.7 | -5.8 | 8.3
NCC(=O)NCC(=O)NC[C@H]1O[C@@H](n2cnc3c(N)ncnc32)[C@H](O)[C@@H]1O | 10.8 | -0.7 | 1.4 | 0.1 | 1.0 | 0.1
CS(=O)(=O)NCCOc1ccc(S(=O)(=O)NCCOc2ccccc2)cc1 | 31.6* | -3.2 | -19.4 | 0.4 | -6.7 | 15.1
O=C(c1ccc(O)c(Br)c1)c1cc(Br)ccc1O | -12.2 | 7.9 | 9.2 | 11.1 | -15.3 | 11.6
O=C(NCc1ccccc1)c1ccc(CS(=O)(=O)c2ccc(Br)cc2)o1 | -7.3 | 3.2 | -7.9 | 7.9 | -7.2 | 5.9
C=CCn1c(C)cc(C(=O)COc2ccc(C)nc2[N+](=O)[O-])c1C | 9.1 | 1.4 | -1.9 | 17.0* | -7.4 | 2.1
CC(=O)c1cn(CCOc2ccccc2C)c2ccccc12 | 5.9 | 8.2 | 17.7 | 12.9 | -15.8 | 28.9*
SMILES | CHO-K1 Ca antag | CHRM5 agonist | M1 PAM parental | CHO-K1 Ca ag | CHRM5 PAM | M5 antag
CN1CCN(c2ccc(-c3ccnn3C(=O)Nc3cccc(C(F)(F)F)c3)cc2)CC1 | 21.9 | 5.8 | -10.3 | 2.5 | -13.9 | 28.0*
COc1ccc(NC(=O)CCCCCN2C(=O)CCC2=O)cc1Cl | -12.5 | -0.3 | 21.0 | 0.7 | -4.4 | -2.3
CCCN1C(=O)/C(=C/c2c(NCCCOCC)nc3c(C)cccn3c2=O)SC1=S | -8.1 | -3.5 | 22.0 | 0.4 | 6.3 | -2.3
CCCCn1nnnc1SCC(=O)c1cc(Cl)ccc1OC | -17.2 | -9.6 | 22.0 | -0.2 | 0.8 | 4.5
COCCn1cnnc1SCC(=O)Nc1cccc(S(=O)(=O)N(C)c2ccccc2)c1 | 11.1 | -0.9 | 2.3 | 14.2 | -3.6 | 9.8
COc1ccc(-c2csc(NC(=O)[C@H](C)N3C(=O)C4CC=CCC4C3=O)n2)cc1OC (stereo partly specified) | -4.8 | 5.0 | 25.5 | 6.6 | -10.3 | 9.4
CCN1/C(=C/c2ccc3cc(C)cc(C)c3[n+]2CC)Sc2cc(C)ccc21 | 40.3* | 5.0 | -10.6 | 21.3* | -23.4 | 31.1*
O=C(NCc1ccccc1)NC12CC3CC(CC(C3)C1)C2 | -7.4 | -0.2 | 20.8 | 3.8 | 19.7* | -11.3
CCNC(=O)CN(c1ccc(F)cc1)S(=O)(=O)c1ccc2c(c1)OCCO2 | 2.1 | -0.1 | 11.3 | 0.4 | -0.8 | 1.3
CC(C)(CNC(=S)NCCc1ccccc1)CNC(=S)NCCc1ccccc1 | 27.6* | 5.1 | -10.2 | 12.0 | -17.3 | 27.8*
CCC(=O)Nc1cccc(C(=O)/C=C/c2cc(Br)ccc2OC)c1 | 10.4 | 1.7 | -4.2 | 2.3 | -5.4 | 0.3
O=Cc1ccc(N2Cc3ccccc3C2)cc1 | -9.4 | -2.3 | 3.5 | 0.7 | 1.8 | 2.2
CCCCCCCCCCOC(=O)Cn1c(COc2ccc(Cl)cc2)[n+](C)c2ccccc21 | 1.2 | -7.9 | 13.9 | 12.5 | -14.9 | 21.2
COc1cccc(/C=C/C2=CC(C)(C)NC(=S)N2)c1 | 9.9 | -2.1 | 2.7 | -0.6 | -4.2 | 7.8
CCCn1c(SCC(=O)Nc2cccc(F)c2)nc(O)cc1=O | -8.1 | 4.8 | 0.8 | 3.9 | -4.7 | 34.1*
CCCn1c(=O)c(C(=O)NCc2ccccc2Cl)c(O)c2ccccc21 | 1.3 | 1.5 | 4.5 | 1.4 | 5.8 | 6.0
CCOc1ccc(CN(C)CC(=O)Nc2cccc(S(=O)(=O)N(C)c3ccccc3)c2)cc1 | 0.5 | -8.2 | 6.6 | 17.7* | -13.3 | 3.5
CC1(C(=O)OCC(=O)Nc2ccc(C(N)=O)cc2)CC1(Cl)Cl (stereo unspecified) | -18.9 | -1.9 | 17.9 | 1.2 | 7.7 | 0.7
O=C(C/C=N\OCc1ccc([N+](=O)[O-])cc1)Nc1ccc(F)cc1F | 4.0 | -1.9 | 11.8 | 29.4* | -6.9 | -8.9
Cc1ccc([C@@H]2C[C@H]3[C@@H](CN2S(=O)(=O)c2ccc(C)cc2)C(=O)C[C@@H](c2ccccc2F)N3S(=O)(=O)c2ccc(C)cc2)cc1 | 17.1 | 1.6 | -1.4 | 0.3 | 0.5 | -6.1
